According to ChEMBL document CHEMBL3351932, “Discovery of BI 207524, an indole diamide NS5B thumb pocket 1 inhibitor with improved potency for the potential treatment of chronic hepatitis C virus infection” (J Med Chem, 2014):
One block for each molecule: values may come before it.

Legend:
[1] = Inhibition of HCV full-length NS5B polymerase; design: species or system Hepacivirus hominis
How it was run: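 Polymerase inhibition with full-length NS5B enzyme in a biochemical assay; IC50 averaged from duplicate measurements, at least two determinations.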

[2] = Dissociation constant, pKa of the compound; assay type: physicochemical
How it was run: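 pKa derived from pH titration curves.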

[3] = AUC in rat at 10 mg/kg, po; assay type: ADME, organism-based; design: dose 10 mg/kg, route oral; conditions: plasma
How it was run: (§1)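 Single-compound oral PK after overnight fast; 10 mg/kg given as suspension in 0.5% methylcellulose and 0.3% Tween-80, with or without 1% NMP as added solubilizer; N=3 per dose and route. Plasma kept on ice, centrifuged at 4°C, stored near -20°C, extracted by solid phase, quantified by HPLC-UV or LC/MS against blank-plasma standards (LOQ 7 ng/mL); non-compartmental analysis.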

[4] = Oral bioavailability in monkey at 10 mg/kg; assay type: ADME, organism-based, Macaca mulatta; conditions: rhesus monkey, in vivo; how it was run: as §1
[5] = Inhibition of recombinant Hepatitis C virus genotype 1b Con1 NS5B RNA dependent RNA polymerase delta21; design: species or system Hepatitis C virus subtype 1b
How it was run: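 Biochemical polymerase assay with C-terminally truncated genotype 1b NS5B∆21; IC50 taken as mean of duplicates.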

[6] = Cytotoxicity against human HuH7 cells assessed as cell viability by MTT assay; assay type: cell-based; conditions: Huh-7 cells, read-out: TC50 (the source's name)
Hepatitis C virus [7] = assay: Antiviral activity against Hepatitis C virus genotype 1b assessed as shift in EC50 by cell-based replicon assay in presence of 40% human serum; assay type: functional, Hepacivirus hominis
[8] = Plasma protein binding in human; assay type: ADME, cell-free; conditions: read-out: PPB (converted)
[9] = Lipophilicity, log D of the compound at pH 7.4; assay type: physicochemical; conditions: buffer
[10] = Permeability across apical at pH6 to basolateral side at pH 7.4 in human Caco2 cells; assay type: ADME, cell-based; conditions: Caco-2, pH 6, read-out: permeability
How it was run: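 Caco-2 monolayer permeability measured apical to basolateral, apical side at pH 6.0 and basolateral at pH 7.4.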

Cytochrome P450 1A2 = target: T1, Cytochrome P450 1A2 (Homo sapiens, UniProt P05177); assay: Inhibition of CYP1A2 (unknown origin); assay type: ADME
T1 sequence (P05177 whole entry): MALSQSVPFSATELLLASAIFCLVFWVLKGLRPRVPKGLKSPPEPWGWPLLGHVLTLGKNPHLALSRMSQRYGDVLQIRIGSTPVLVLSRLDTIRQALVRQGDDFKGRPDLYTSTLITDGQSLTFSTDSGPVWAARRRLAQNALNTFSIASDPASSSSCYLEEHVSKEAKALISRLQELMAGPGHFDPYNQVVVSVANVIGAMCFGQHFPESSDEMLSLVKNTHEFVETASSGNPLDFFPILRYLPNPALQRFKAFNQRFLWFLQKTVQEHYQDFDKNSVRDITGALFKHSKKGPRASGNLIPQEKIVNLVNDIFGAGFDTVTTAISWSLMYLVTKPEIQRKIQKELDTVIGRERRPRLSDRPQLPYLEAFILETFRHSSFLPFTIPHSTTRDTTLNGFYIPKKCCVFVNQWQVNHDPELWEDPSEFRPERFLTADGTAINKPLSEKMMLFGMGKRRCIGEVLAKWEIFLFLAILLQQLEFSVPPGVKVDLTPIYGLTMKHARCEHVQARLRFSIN

Cytochrome P450 2C9 = Cytochrome P450 2C9 (Homo sapiens, UniProt P11712); assay: Inhibition of CYP2C9 (unknown origin); assay type: ADME
Cytochrome P450 2D6 = Cytochrome P450 2D6 (Homo sapiens, UniProt P10635); assay: Inhibition of CYP2D6 (unknown origin); assay type: ADME
[11] = Inhibition of Hepatitis C virus genotype 1b Con1 NS5B RNA dependent RNA polymerase activity using Bright-Glo luciferase substrate by cell-based 1b luciferase reporter assay; design: species or system Hepatitis C virus (isolate Con1)
How it was run: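 Cell-based genotype 1b luciferase reporter replicon assay; EC50 determined in duplicate, values averaged over at least two determinations.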

[12] = Half life in human liver microsomes; assay type: ADME
[13] = Half life in rat liver microsomes; assay type: ADME
[14] = Permeability across apical to basolateral side in human Caco2 cells; assay type: ADME, cell-based; conditions: Caco-2, read-out: permeability
[15] = Plasma concentration in rat at 4 mg/kg, po cassette dosing after 1 hr; assay type: ADME, organism-based; design: dose 4 mg/kg, route oral
How it was run: (§2)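 Cassette screen: mixture of 4 compounds, each at 4 mg/kg, dosed orally to 2 rats; plasma sampled at 1 h and 2 h, solid-phase extracted and quantified by HPLC-UV or LC/MS against calibration standards in blank plasma (LOQ 7 ng/mL).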

[16] = Plasma concentration in rat at 4 mg/kg, po cassette dosing after 2 hrs; assay type: ADME, organism-based; design: dose 4 mg/kg, route oral; how it was run: as §2
[17] = Cmax in rat at 10 mg/kg, po; assay type: ADME, organism-based; design: dose 10 mg/kg, route oral; conditions: in vivo; how it was run: as §1
[18] = Mean residence time in rat at 10 mg/kg, po; assay type: ADME, organism-based; design: dose 10 mg/kg, route oral; conditions: in vivo; how it was run: as §1
[19] = Volume of distribution at steady state in rat at 2 mg/kg, iv; assay type: ADME, organism-based; design: dose 2 mg/kg, route intravenous; conditions: in vivo, read-out: Vdss
How it was run: (§3)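 Fasted animals dosed IV by bolus at 2 mg/kg in 70% PEG-400:30% water; N=3 per dose and route. Plasma separated at 4°C, stored near -20°C, solid-phase extracted, assayed by HPLC-UV or LC/MS with blank-plasma calibration (r2 > 0.99, LOQ 7 ng/mL); parameters from non-compartmental analysis.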

[20] = Clearance in rat at 2 mg/kg, iv; assay type: ADME, organism-based; design: dose 2 mg/kg, route intravenous; conditions: in vivo; how it was run: as §3
[21] = Half life in rat at 2 mg/kg, iv; assay type: ADME, organism-based; design: dose 2 mg/kg, route intravenous; conditions: in vivo; how it was run: as §3
[22] = Oral bioavailability in rat at 10 mg/kg; assay type: ADME, organism-based; conditions: in vivo; how it was run: as §1
[23] = Ratio of drug level in rat liver to plasma after 6 hrs; assay type: ADME, cell-free
[24] = Cmax in dog at 10 mg/kg, po; assay type: ADME, organism-based, Canis lupus familiaris; design: dose 10 mg/kg, route oral; conditions: in vivo; how it was run: as §1
[25] = Cmax in monkey at 10 mg/kg, po; assay type: ADME, organism-based, Macaca mulatta; design: dose 10 mg/kg, route oral; conditions: rhesus monkey, in vivo; how it was run: as §1
[26] = AUC in dog at 10 mg/kg, po; assay type: ADME, organism-based, Canis lupus familiaris; design: dose 10 mg/kg, route oral; conditions: plasma; how it was run: as §1
[27] = AUC in monkey at 10 mg/kg, po; assay type: ADME, organism-based, Macaca mulatta; design: dose 10 mg/kg, route oral; conditions: rhesus monkey, plasma; how it was run: as §1
[28] = Mean residence time in dog at 10 mg/kg, po; assay type: ADME, organism-based, Canis lupus familiaris; design: dose 10 mg/kg, route oral; conditions: in vivo; how it was run: as §1
[29] = Mean residence time in monkey at 10 mg/kg, po; assay type: ADME, organism-based, Macaca mulatta; design: dose 10 mg/kg, route oral; conditions: rhesus monkey, in vivo; how it was run: as §1
[30] = Volume of distribution at steady state in dog at 2 mg/kg, iv; assay type: ADME, organism-based, Canis lupus familiaris; design: dose 2 mg/kg, route intravenous; conditions: in vivo, read-out: Vdss; how it was run: as §3
Rhesus monkey [31] = assay: Volume of distribution at steady state in monkey at 2 mg/kg, iv; assay type: ADME, organism-based, Macaca mulatta; design: dose 2 mg/kg, route intravenous; conditions: in vivo; how it was run: as §3
[32] = Clearance in dog at 2 mg/kg, iv; assay type: ADME, organism-based, Canis lupus familiaris; design: dose 2 mg/kg, route intravenous; conditions: in vivo; how it was run: as §3
Rhesus monkey [33] = assay: Clearance in monkey at 2 mg/kg, iv; assay type: ADME, organism-based, Macaca mulatta; design: dose 2 mg/kg, route intravenous; conditions: in vivo; how it was run: as §3
[34] = Half life in dog at 2 mg/kg, iv; assay type: ADME, organism-based, Canis lupus familiaris; design: dose 2 mg/kg, route intravenous; conditions: in vivo; how it was run: as §3
Rhesus monkey [35] = assay: Half life in monkey at 2 mg/kg, iv; assay type: ADME, organism-based, Macaca mulatta; design: dose 2 mg/kg, route intravenous; conditions: in vivo; how it was run: as §3
[36] = Oral bioavailability in dog at 10 mg/kg; assay type: ADME, organism-based, Canis lupus familiaris; conditions: in vivo; how it was run: as §1
Hepatitis C virus [37] = assay: Antiviral activity against Hepatitis C virus genotype 1a by cell-based replicon assay; assay type: functional, Hepacivirus hominis; conditions: subtype 1a
Hepatitis C virus [38] = assay: Antiviral activity against Hepatitis C virus genotype 1b by cell-based replicon assay; assay type: functional, Hepacivirus hominis
Cytochrome P450 2C19 = Cytochrome P450 2C19 (Homo sapiens, UniProt P33261); assay: Inhibition of CYP2C19 (unknown origin); assay type: ADME
Cytochrome P450 3A4 = Cytochrome P450 3A4 (Homo sapiens, UniProt P08684); assay: Inhibition of CYP3A4 (unknown origin); assay type: ADME
[39] = Inhibition of calf thymus DNA-dependent RNA polymerase; design: species or system Bos taurus
[40] = target: Voltage-gated inwardly rectifying potassium channel KCNH2 (Homo sapiens, UniProt Q12809); assay: Inhibition of human ERG channel at 0.8 uM
Salmonella typhimurium = assay: Mutagenic activity in Salmonella typhimurium by Ames test; assay type: toxicity, organism-based; conditions: salmonella enterica subsp. enterica serovar typhimurium
How it was run: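 Ames test run with and without metabolic activation at doses up to maximum solubility.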

Canis familiaris = assay: Cardiotoxicity in dog assessed as electrocardiographic parameters up to 200 mg/kg; assay type: toxicity, organism-based, Canis lupus familiaris; design: dose 200 mg/kg; conditions: in vivo
[41] = Cardiotoxicity in guinea pig papillary muscles assessed as action potential duration at 90% repolarization

Cytochrome P450 2D6, sequence (P10635 whole entry): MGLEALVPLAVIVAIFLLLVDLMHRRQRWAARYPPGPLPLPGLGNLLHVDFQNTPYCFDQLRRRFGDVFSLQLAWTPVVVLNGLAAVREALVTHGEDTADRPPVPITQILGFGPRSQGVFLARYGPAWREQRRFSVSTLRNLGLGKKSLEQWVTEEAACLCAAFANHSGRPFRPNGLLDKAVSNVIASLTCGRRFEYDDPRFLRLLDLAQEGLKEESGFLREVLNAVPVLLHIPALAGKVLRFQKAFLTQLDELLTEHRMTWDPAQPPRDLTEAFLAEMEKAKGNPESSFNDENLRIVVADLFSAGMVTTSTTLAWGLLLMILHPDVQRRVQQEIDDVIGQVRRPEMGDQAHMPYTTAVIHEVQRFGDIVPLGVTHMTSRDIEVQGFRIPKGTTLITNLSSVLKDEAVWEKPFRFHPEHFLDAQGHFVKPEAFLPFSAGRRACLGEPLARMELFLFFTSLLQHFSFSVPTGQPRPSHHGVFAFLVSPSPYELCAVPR
Cytochrome P450 2C9, sequence (P11712 whole entry): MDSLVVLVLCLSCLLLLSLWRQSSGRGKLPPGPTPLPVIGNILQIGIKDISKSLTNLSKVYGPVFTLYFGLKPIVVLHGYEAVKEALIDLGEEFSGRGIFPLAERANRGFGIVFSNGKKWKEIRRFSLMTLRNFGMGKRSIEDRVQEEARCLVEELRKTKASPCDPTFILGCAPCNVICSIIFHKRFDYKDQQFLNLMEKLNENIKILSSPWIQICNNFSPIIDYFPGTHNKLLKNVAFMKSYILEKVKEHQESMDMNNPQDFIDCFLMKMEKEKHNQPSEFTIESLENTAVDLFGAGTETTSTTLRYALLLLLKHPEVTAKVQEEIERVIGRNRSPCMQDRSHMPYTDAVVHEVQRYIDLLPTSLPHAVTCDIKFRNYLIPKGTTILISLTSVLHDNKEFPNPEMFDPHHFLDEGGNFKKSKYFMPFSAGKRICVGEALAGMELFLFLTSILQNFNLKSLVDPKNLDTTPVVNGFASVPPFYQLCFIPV
Cytochrome P450 2C19, sequence (P33261 whole entry): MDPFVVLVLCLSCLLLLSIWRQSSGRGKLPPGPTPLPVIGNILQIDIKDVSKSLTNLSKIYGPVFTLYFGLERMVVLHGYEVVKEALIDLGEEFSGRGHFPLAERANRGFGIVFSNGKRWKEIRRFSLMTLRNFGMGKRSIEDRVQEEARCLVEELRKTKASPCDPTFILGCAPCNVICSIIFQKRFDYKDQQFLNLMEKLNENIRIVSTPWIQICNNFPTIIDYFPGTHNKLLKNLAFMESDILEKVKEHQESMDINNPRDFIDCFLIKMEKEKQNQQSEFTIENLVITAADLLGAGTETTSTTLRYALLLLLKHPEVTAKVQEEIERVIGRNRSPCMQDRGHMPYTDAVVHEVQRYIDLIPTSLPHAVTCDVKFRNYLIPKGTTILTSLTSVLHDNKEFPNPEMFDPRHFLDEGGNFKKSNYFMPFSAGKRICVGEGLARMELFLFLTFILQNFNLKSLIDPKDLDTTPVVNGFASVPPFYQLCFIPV
Voltage-gated inwardly rectifying potassium channel KCNH2, sequence (Q12809 whole entry): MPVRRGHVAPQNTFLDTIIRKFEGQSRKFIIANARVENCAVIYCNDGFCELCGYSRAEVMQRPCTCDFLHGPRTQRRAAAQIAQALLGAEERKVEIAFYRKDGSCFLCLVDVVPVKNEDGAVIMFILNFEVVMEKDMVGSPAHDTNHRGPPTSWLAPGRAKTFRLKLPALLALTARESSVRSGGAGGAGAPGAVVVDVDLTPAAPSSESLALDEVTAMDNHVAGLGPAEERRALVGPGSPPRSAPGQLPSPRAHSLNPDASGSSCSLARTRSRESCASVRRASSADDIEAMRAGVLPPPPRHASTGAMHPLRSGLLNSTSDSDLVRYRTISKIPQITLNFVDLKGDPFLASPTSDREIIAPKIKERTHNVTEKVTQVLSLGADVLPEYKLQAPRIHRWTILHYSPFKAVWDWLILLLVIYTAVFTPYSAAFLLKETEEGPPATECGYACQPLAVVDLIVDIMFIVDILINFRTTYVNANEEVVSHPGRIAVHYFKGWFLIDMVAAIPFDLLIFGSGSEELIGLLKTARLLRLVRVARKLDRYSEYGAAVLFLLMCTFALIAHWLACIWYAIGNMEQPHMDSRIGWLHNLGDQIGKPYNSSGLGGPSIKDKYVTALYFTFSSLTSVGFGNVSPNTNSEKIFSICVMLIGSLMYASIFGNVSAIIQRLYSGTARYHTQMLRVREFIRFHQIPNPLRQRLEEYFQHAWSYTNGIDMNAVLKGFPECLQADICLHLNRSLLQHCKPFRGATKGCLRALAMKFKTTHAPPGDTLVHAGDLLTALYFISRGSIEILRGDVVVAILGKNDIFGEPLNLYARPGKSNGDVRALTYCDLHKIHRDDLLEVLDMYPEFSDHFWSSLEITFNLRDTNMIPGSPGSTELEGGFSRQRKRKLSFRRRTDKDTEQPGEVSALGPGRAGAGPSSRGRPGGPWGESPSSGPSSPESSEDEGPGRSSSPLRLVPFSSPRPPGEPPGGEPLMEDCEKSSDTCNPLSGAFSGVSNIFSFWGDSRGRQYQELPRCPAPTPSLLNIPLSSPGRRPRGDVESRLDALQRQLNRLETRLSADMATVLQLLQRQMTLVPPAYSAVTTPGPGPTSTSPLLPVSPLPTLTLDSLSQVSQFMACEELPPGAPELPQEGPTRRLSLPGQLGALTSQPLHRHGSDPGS
Cytochrome P450 3A4, sequence (P08684 whole entry): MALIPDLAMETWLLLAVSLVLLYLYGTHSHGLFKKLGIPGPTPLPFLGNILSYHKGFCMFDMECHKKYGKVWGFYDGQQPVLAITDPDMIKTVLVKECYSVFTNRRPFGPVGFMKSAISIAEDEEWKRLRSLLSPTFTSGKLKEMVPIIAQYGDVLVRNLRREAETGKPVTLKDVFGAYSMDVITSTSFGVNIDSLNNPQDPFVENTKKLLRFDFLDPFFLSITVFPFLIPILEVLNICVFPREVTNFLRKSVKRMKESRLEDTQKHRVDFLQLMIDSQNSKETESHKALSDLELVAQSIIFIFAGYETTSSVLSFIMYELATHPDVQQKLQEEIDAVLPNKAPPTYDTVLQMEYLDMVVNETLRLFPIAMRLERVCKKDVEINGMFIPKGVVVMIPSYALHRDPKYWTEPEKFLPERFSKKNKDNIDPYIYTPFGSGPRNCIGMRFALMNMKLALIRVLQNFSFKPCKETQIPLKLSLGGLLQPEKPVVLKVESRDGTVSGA

Compound: Cn1c(-c2ccccn2)c(C2CCCC2)c2ccc(C(=O)NC3(C(=O)Nc4ccc(/C=C/C(=O)O)cc4)CCC3)cc21 [BILB-1941]
IC50 [1]: 0.06 µM
pKa [2]: 4.5
AUC [3]: 23 µM·h
bioavailability [4]: 70%
IC50 [5]: 0.067 µM
CC50 [6]: 93 µM
fold change (FC) (Hepatitis C virus [7]): 3
fraction unbound [8]: 0.008
logD [9]: 3.3
Papp A→B [10]: 11 ×10⁻⁶ cm/s
IC50 (Cytochrome P450 1A2): 13 µM
IC50 (Cytochrome P450 2C9): 3.5 µM
IC50 (Cytochrome P450 2D6): > 30 µM

IC50 [1]: 0.11 µM
EC50 [11]: 0.013 µM
half-life [12]: 1.7 h
half-life [13]: 1.73 h
Papp A→B [14]: 13 ×10⁻⁶ cm/s
pKa [2]: 6.5
concentration at 1 h [15]: 3.4 µM
concentration at 2 h [16]: 2.3 µM
Cmax [17]: 6.3 µM
AUC [3]: 19 µM·h
MRT [18]: 3.6 h
Vd [19]: 0.38 L/kg
clearance [20]: 2.6 mL/min/kg
half-life [21]: 2.4 h
bioavailability [22]: 19%
Kp at 6 h [23]: 5
Cmax [24]: 8.1 µM
Cmax [25]: 9.6 µM
AUC [26]: 76 µM·h
AUC [27]: 53 µM·h
MRT [28]: 8 h
MRT [29]: 6.1 h
Vd [30]: 0.38 L/kg
Vdss (Rhesus monkey [31]): 0.6 L/kg
clearance [32]: 1 mL/min/kg
CL (Rhesus monkey [33]): 3.6 mL/min/kg
half-life [34]: 4.5 h
t1/2 (Rhesus monkey [35]): 3 h
bioavailability [36]: 29%
bioavailability [4]: 72%
IC50 [5]: 0.084 µM
EC50 (Hepatitis C virus [37]): 0.029 µM
EC50 (Hepatitis C virus [38]): 0.011 µM
fraction unbound [8]: 0.004
logD [9]: 4.1
Papp A→B [10]: 13 ×10⁻⁶ cm/s
IC50 (Cytochrome P450 1A2): > 30 µM
IC50 (Cytochrome P450 2C9): 13.5 µM
IC50 (Cytochrome P450 2C19): > 30 µM
IC50 (Cytochrome P450 2D6): > 30 µM
IC50 (Cytochrome P450 3A4): > 30 µM
IC50 [39]: 70 µM
Compound: CCOc1cc(NC(=O)C2(NC(=O)c3ccc4c(C5CCCC5)c(-c5ncc(Cl)cn5)n(C)c4c3)CCC2)ccc1/C=C/C(=O)O
CC50 [6]: 38 µM
fold change (FC) (Hepatitis C virus [7]): 3.8
inhibition (INH) [40]: Not Active
Activity (Salmonella typhimurium): Non-toxic
Activity (Canis familiaris): Non-toxic
Activity [41]: Non-toxic
